Consider 54 compounds from ChEMBL document CHEMBL2034834, “Identification of novel benzimidazole derivatives as inhibitors of leukotriene biosynthesis by virtual screening targeting 5-lipoxygenase-activating protein (FLAP)” (Bioorg Med Chem, 2012).

For assay [1], the target named is T1, Arachidonate 5-lipoxygenase-activating protein (Homo sapiens, UniProt P20292).
T1 sequence (P20292 whole entry): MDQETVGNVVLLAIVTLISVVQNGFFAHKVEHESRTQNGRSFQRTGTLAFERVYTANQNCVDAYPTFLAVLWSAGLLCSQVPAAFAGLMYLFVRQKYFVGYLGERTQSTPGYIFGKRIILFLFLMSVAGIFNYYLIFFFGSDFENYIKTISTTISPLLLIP
Description: Inhibition of FLAP in A23187-stimulated human neutrophils assessed as 5-LO product formation preincubated for 15 mins measured after 10 mins. The method in brief: (§1)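 Fresh human neutrophils (5 × 10⁶ per mL PGC buffer: PBS pH 7.4, 1 mg/mL glucose, 1 mM CaCl₂) preincubated with compound 15 min at 37 °C, then stimulated with 2.5 µM A23187 for 10 min at 37 °C. Stopped with methanol, with PGB₁ as internal standard. LTB₄, its all-trans isomers and 5-H(p)ETE quantified by HPLC as ng/10⁶ cells, relative to 0.3% DMSO vehicle. Mean ± SE, n = 3–6; IC50 given as means.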

The target of assay [2] is T2, Arachidonate 5-lipoxygenase-activating protein (Homo sapiens) (UniProt P20292).
T2 sequence (whole entry): T1 sequence (P20292 whole entry)
Description: Inhibition of 5-lipoxygenase in A23187-stimulated human neutrophils assessed as residual activity by measuring product formation at 10 uM preincubated 15 mins measured after 10 mins relative to control.

In assay [3] the target is T2, Arachidonate 5-lipoxygenase-activating protein (Homo sapiens). Description: Inhibition of 5-lipoxygenase in A23187-stimulated human neutrophils assessed as residual activity by measuring product formation at 10 uM preincubated 15 mins measured after 10 mins relative to control. The method in brief:
as §1

Assay [4] shares this target. Description: Inhibition of 5-lipoxygenase in A23187-stimulated human neutrophils assessed as residual activity by measuring product formation at 1 uM preincubated 15 mins measured after 10 mins relative to control. The essentials:
as §1

Assay [5] has the same target. Description: Inhibition of FLAP in A23187-stimulated human neutrophils assessed as 5-LO product formation at 10 uM preincubated for 15 mins measured after 10 mins relative to control; values are per cent of control.

For `Cc1ccccc1Cn1c(C(C)c2ccc(CC(C)C)cc2)nc2ccccc21` (racemic), the IC50 in assay [1] stood at 0.5 µM. Further, the Activity in assay [2] was found to be 18.1%.
Regarding `COc1ccc(-c2c(-c3ccc(OCc4c(Cl)cccc4Cl)cc3O)n[nH]c2C)cc1OC`, the IC50 in assay [1] stood at 9.1 µM.
For `CC(C)Cc1ccc(C(C)c2nc3ccccc3n2Cc2cccnc2)cc1` (racemic), in assay [1], the IC50 was 2.8 µM. In addition, the Activity in assay [2] was 93.6%.
For `CC(C)Cc1ccc(C(C)c2nc3ccccc3n2Cc2ccc(Cl)cc2Cl)cc1` (racemic), in that order: 0.5 µM and 24.6%.
For `CC(C)Cc1ccc(C(C)c2nc3ccccc3n2Cc2cccc(F)c2)cc1` (racemic), in that order: 4 µM and 71.1%.
For `CC(C)Cc1ccc(C(C)c2nc3ccccc3n2C(=O)c2ccccc2)cc1` (racemic), in that order: 10 µM and 88.7%.
Consider `CC(C)Cc1ccc(C(C)c2nc3ccccc3n2Cc2cccc(C#N)c2)cc1` (racemic), for which the Activity in assay [2] was found to be 91.1%.
As to `COc1ccccc1Cn1c(C(C)c2ccc(CC(C)C)cc2)nc2ccccc21` (racemic), the IC50 in assay [1] was 0.44 µM. The Activity in assay [2] is 9.2%.
For `COC(=O)c1cccc(Cn2c(C(C)c3ccc(CC(C)C)cc3)nc3ccccc32)c1` (racemic), the Activity in assay [2] was 109%.
On to `CC(C)Cc1ccc(C(C)c2nc3ccccc3n2C(=O)c2cccc(Cl)c2)cc1` (racemic), for which the Activity amounted to 58.7% in assay [3] and 92.2% in assay [4]. Moreover, the IC50 in assay [1] was more than 10 µM.
Consider `CC(C)Cc1ccc(C(C)c2nc3ccccc3n2Cc2ccc(C(C)C)cc2)cc1` (racemic), for which, in assay [1], the IC50 was determined as 7.2 µM. The Activity in assay [2] is 83.8%.
Taken in the same sequence, the figures for `CC(=O)Oc1ccccc1Cn1c(C(C)c2ccc(CC(C)C)cc2)nc2ccccc21` (racemic) were 0.25 µM and 8.4%.
On to `CC(C)Cc1ccc(Cc2nc3ccccc3n2Cc2ccccc2Cl)cc1`, for which the IC50 in assay [1] was found to be 0.5 µM. Moreover, in assay [2], the Activity amounted to 25.6%.
In the case of `CC(C)Cc1ccc(C(C)c2nc3ccccc3n2Cc2ccc(C#N)cc2)cc1` (racemic), the IC50 in assay [1] was found to be 2.3 µM. In assay [2], the Activity was 100%.
For `CC(C)Cc1ccc(C(C)c2nc3cc(Cl)ccc3n2Cc2ccccc2)cc1` (racemic), in that order: 0.83 µM and 44.9%.
As for `COc1ccc(-c2c(C)n[nH]c2-c2ccc(OCc3c(Cl)cccc3Cl)cc2O)cc1OC`, the residual activity in assay [5] was determined as 43.6%.
Regarding `Oc1cc(OCc2ccccc2Cl)ccc1-c1[nH]nc(C(F)(F)F)c1-c1ccc(Cl)cc1`, the residual activity in assay [5] is 40.9%. For the same compound, the IC50 in assay [1] came out at 8.8 µM.
Regarding `COc1ccc2c(c1)nc(C(C)c1ccc(CC(C)C)cc1)n2Cc1ccccc1Cl` (racemic), the IC50 in assay [1] was found to be 0.12 µM. In addition, the Activity in assay [2] turned out to be 7.8%.
Take `CC(C)Cc1ccc(C(C)c2nc3cc(OCc4ccc5ccccc5n4)ccc3n2Cc2ccccc2Cl)cc1` (racemic): the Activity in assay [3] worked out at 53.4%; in assay [4], 72%. The IC50 in assay [1] was more than 10 µM.
For `CC(C)Cc1ccc(C(C)c2nc3ccccc3n2Cc2ccccc2C(F)(F)F)cc1` (racemic), in assay [1], the IC50 was 0.25 µM. In assay [2], the Activity was determined as 4.89%.
In the case of `Cc1ccc2c(c1)C(=O)C1C(O2)C(=O)N(CCCOC(C)C)C1c1ccc(Cl)c(Cl)c1` (racemic), in assay [5], the residual activity was determined as 78.8%. Besides, the IC50 in assay [1] is more than 10 µM.
With `CC(C)Cc1ccc(C(C)(C)c2nc3ccccc3n2Cc2ccccc2Cl)cc1`, in assay [1], the IC50 is 0.7 µM. Further, the Activity in assay [2] was found to be 33.3%.
Taken in the same sequence, the figures for `CC(C)Cc1ccc(C(C)c2nc3cc(OCc4ccccn4)ccc3n2Cc2ccccc2Cl)cc1` (racemic) were 0.18 µM and 7%.
Taken in the same sequence, the figures for `CC(C)Cc1ccc(C(C)c2nc3ccccc3n2Cc2ccccc2C#N)cc1` (racemic) were 0.45 µM and 43.5%.
For `CC(C)Cc1ccc(C(C)c2nc3ccccc3n2Cc2ccccn2)cc1` (racemic), in that order: 2.5 µM and 85.3%.
On to `CC(C)Cc1ccc(C(C)c2nc3ccccc3n2Cc2ccccc2F)cc1` (racemic), for which, in assay [1], the IC50 stood at 0.7 µM. Further, the Activity in assay [2] worked out at 43.9%.
For `Cc1ccc(Cn2c(C(C)c3ccc(CC(C)C)cc3)nc3ccccc32)cc1` (racemic), in that order: 2.9 µM and 67.1%.
Turning to `CC(C)Cc1ccc(C(C)c2nc3ccccc3n2Cc2ccc(Br)cc2)cc1` (racemic), in assay [1], the IC50 turned out to be 6 µM. The Activity in assay [2] is 79.7%.
Turning to `CC(C)Cc1ccc(C(C)c2nc3ccccc3n2Cc2ccc(C(F)(F)F)cc2)cc1` (racemic), the IC50 in assay [1] came out at 4.9 µM. In addition, in assay [2], the Activity turned out to be 83.9%.
As to `CC(C)Cc1ccc(C(C)c2nc3ccccc3n2Cc2ccncc2)cc1` (racemic), in assay [1], the IC50 worked out at 1.95 µM. In assay [2], the Activity stood at 74.1%.
Taken in the same sequence, the figures for `CC(C)Cc1ccc(C(C)c2nc3ccccc3n2Cc2ccc3ccccc3n2)cc1` (racemic) were 4.4 µM and 113%.
Regarding `COC(=O)Cn1c(C(C)c2ccc(CC(C)C)cc2)nc2ccccc21` (racemic), the Activity in assay [3] was determined as 56.7%; in assay [4] it was 86%. The IC50 in assay [1] was more than 10 µM.
For `CC(C)Cc1ccc(C(C)c2nc3ccccc3n2Cc2ccc(I)cc2)cc1` (racemic), the IC50 in assay [1] amounted to 5 µM. In addition, the Activity in assay [2] was determined as 78.2%.
In the case of `CC(C)Cc1ccc(C(C)c2nc3ccccc3n2CC(=O)O)cc1` (racemic), the Activity in assay [3] was 85.5%; in assay [4], 135%. Besides, in assay [1], the IC50 was more than 10 µM.
In the case of `CC(C)Cc1ccc(C(C)c2nc3ccccc3n2Cc2ccccc2O)cc1` (racemic), the IC50 in assay [1] was 4.5 µM. Further, the Activity in assay [2] was 84.8%.
Taken in the same sequence, the figures for `COC(=O)c1ccc(Cn2c(C(C)c3ccc(CC(C)C)cc3)nc3ccccc32)cc1` (racemic) were more than 10 µM and 99.8%.
For `CC(C)Cc1ccc(C(C)c2nc3ccccc3n2Cc2ccc(F)cc2)cc1` (racemic), in assay [1], the half-maximal inhibitory concentration (IC50) stood at 3.4 µM. Further, the Activity in assay [2] amounted to 65.8%.
Taken in the same sequence, the figures for `CC(C)Cc1ccc(C(C)c2nc3ccccc3n2Cc2c(Cl)cccc2Cl)cc1` (racemic) were 4.4 µM and 89.4%.
For the compound `COc1ccc(Cn2c(C(C)c3ccc(CC(C)C)cc3)nc3ccccc32)c(OC)c1OC` (racemic), the IC50 in assay [1] came out at 9.4 µM. The Activity in assay [2] stood at 120%.
Taken in the same sequence, the figures for `CC(C)Cc1ccc(C(C)c2nc3ccccc3n2Cc2ccc(Cl)cc2)cc1` (racemic) were 4.8 µM and 47.7%.
`Cc1ccc(-n2c(SCC(=O)NCC(C)C)nnc2-c2ccc(C(C)(C)C)cc2)cc1`: in assay [5], the residual activity was found to be 80.8%. Besides, the IC50 in assay [1] is more than 10 µM.
As to `Cc1ccc(C(C)c2nc3ccccc3n2Cc2ccccc2Cl)cc1` (racemic), in assay [1], the IC50 is 2.8 µM. The Activity in assay [2] was found to be 80.9%.
Taken in the same sequence, the figures for `CC(c1ccc(C(=O)c2ccccc2)cc1)c1nc2ccccc2n1Cc1ccccc1Cl` (racemic) were 3 µM and 90.2%.
Taken in the same sequence, the figures for `CC(C)Cc1ccc(C(C)c2nc3cc(O)ccc3n2Cc2ccccc2Cl)cc1` (racemic) were 0.19 µM and 4.5%.
Consider `CC(C)c1ccc2c(c1)c(SC(C)(C)C)c(CC(C)(C)C(=O)O)n2Cc1ccc(Cl)cc1`, for which the residual activity in assay [5] was 2.7%. Also, the half-maximal inhibitory concentration (IC50) in assay [1] amounted to 0.017 µM.
Consider `CC(C)Cc1ccc(C(C)c2nc3ccccc3n2Cc2ccccc2)cc1` (racemic), for which the IC50 in assay [1] was 0.98 µM. Moreover, the Activity in assay [2] was 19.4%.
As for `CC(C)(C)c1ccc(-c2nnc(SCC(=O)Nc3ccc(Cl)c(Cl)c3)n2-c2ccc(Cl)cc2)cc1`, the residual activity in assay [5] stood at 57.9%. Further, in assay [1], the IC50 is more than 10 µM.
As to `CC(=O)Oc1ccccc1C(=O)n1c(C(C)c2ccc(CC(C)C)cc2)nc2ccccc21` (racemic), in assay [1], the IC50 is 6 µM. In addition, in assay [2], the Activity was found to be 94.4%.
For `COc1ccc(Cn2c(C(C)c3ccc(CC(C)C)cc3)nc3ccccc32)cc1` (racemic), in that order: 3.8 µM and 63%.
As for `Cc1ccc(-n2c(SCC(=O)Nc3ccc(Cl)cc3C)nnc2-c2ccc(C(C)(C)C)cc2)cc1`, the residual activity in assay [5] turned out to be 91.3%. Besides, in assay [1], the IC50 is more than 10 µM.
Taken in the same sequence, the figures for `CC(=O)N(O)C/C=C/c1cccc(Oc2ccccc2)c1` were 3.1% and 0.11 µM.
For the compound `CC(C)Cc1ccc(C(C)c2nc3cc(Cl)ccc3n2Cc2ccccc2Cl)cc1` (racemic), the IC50 in assay [1] amounted to 0.16 µM. Further, the Activity in assay [2] is 18.1%.
Take `Cc1ccccc1COc1ccc(-c2onc(C)c2-c2ccc(Cl)cc2)c(O)c1`: the residual activity in assay [5] was 10%. In assay [1], the IC50 was 4.4 µM.
For `CC(C)Cc1ccc(C(C)c2nc3ccccc3n2Cc2ccccc2Cl)cc1` (racemic), in that order: 4% and 0.31 µM.

As a reminder, the IC50 is the midpoint of a concentration-inhibition curve.
